According to ChEMBL document CHEMBL5032510, “Identification of Novel Fused Heteroaromatics-Based MALT1 Inhibitors by High-Throughput Screening to Treat B Cell Lymphoma” (J Med Chem, 2021):
The source made the active and inactive calls. The calls are words filed in the database; no cut-off is given here.

Assays:
TMD8 [1] = assay: Induction of apoptosis in human TMD8 cells assessed as viable cells at 2 uM measured after 24 hrs by Annexin V-FITC/ Propidium iodide staining based flow cytometry (reference value: 90.8%); assay type: functional; conditions: read-out: Activity
[2] = molecular target: T1, Mucosa-associated lymphoid tissue lymphoma translocation protein 1 (Homo sapiens, UniProt Q9UDY8); assay: Inhibition of N-terminal his-tagged GCN4 leucine zipper fused human MALT1 […] expressed in Escherichia coli using Ac-LVSR-AMC as substrate by HTS assay
T1 sequence (Q9UDY8 whole entry): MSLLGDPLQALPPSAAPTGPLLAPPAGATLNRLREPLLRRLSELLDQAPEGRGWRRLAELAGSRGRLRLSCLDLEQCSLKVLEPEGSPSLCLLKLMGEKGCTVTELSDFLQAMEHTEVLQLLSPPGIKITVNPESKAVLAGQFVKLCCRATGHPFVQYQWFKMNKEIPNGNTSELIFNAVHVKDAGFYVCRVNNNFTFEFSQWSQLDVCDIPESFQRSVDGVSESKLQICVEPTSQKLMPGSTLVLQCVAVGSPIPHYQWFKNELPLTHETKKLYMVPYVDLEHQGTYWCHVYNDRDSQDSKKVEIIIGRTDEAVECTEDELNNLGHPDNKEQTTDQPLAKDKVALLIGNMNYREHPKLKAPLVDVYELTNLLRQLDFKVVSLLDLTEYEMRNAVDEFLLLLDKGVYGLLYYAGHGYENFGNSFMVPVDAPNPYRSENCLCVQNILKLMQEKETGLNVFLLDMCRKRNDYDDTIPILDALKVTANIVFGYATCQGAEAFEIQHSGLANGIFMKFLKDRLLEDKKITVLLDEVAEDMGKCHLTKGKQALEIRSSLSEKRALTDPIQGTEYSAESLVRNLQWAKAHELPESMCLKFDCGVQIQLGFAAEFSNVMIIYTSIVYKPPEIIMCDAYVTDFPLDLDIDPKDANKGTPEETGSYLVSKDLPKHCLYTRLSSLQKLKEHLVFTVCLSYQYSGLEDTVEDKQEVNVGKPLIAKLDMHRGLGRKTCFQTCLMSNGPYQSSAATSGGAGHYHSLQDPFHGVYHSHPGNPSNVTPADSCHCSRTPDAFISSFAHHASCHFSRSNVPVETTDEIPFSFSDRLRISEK

TMD8 [3] = assay: Induction of apoptosis in human TMD8 cells assessed as increase in cleaved caspase 3 level measured after 12 hrs by Western blot analysis; assay type: functional, cell-based
Procedure, shortened: (§1)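 HBL1, TMD8 or OCI-LY1 cells were exposed to DMSO or compound for 12 h. Cleaved PARP and caspase-3 were probed by western blot with HRP-conjugated secondary antibodies and chemiluminescent detection. Each lane held 20−75 μg total protein.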

TMD8 [4] = assay: Induction of apoptosis in human TMD8 cells assessed as viable cells at 5 uM measured after 24 hrs by Annexin V-FITC/ Propidium iodide staining based flow cytometry (reference value: 90.8%); assay type: functional; conditions: read-out: Activity
TMD8 [5] = assay: Induction of apoptosis in human TMD8 cells assessed as viable cells at 10 uM measured after 24 hrs by Annexin V-FITC/ Propidium iodide staining based flow cytometry (reference value: 90.8%); assay type: functional; conditions: read-out: Activity
TMD8 [6] = assay: Induction of apoptosis in human TMD8 cells assessed as dead cells at 10 uM measured after 24 hrs by Annexin V-FITC/ Propidium iodide staining based flow cytometry (reference value: 0%); assay type: functional
[7] = Induction of apoptosis in human HBL1 cells assessed as late apoptotic cells at 2 uM measured after 24 hrs by Annexin V-FITC/ Propidium iodide staining based flow cytometry (reference value: 4.77%); assay type: functional
[8] = MRT (0 to t) in CD-1 mouse at 10 mg/kg, po by LC-MS/MS analysis; assay type: ADME, organism-based; conditions: in vivo
Procedure, shortened: (§2)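 Male ICR (CD-1) mice (n = 9). Compound formulated in 5% DMSO + 5% Tween-80 in 90% saline and dosed 10 mg/kg po, 1 mg/kg ip or 1 mg/kg iv. Blood drawn from the jugular vein at set time points and held on ice. Plasma separated by centrifugation and stored at −80 °C before parameter derivation.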

OCI-Ly1 [9] = assay: Induction of apoptosis in human OCI-Ly1 cells assessed as viable cells at 2 uM measured after 24 hrs by Annexin V-FITC/ Propidium iodide staining based flow cytometry (reference value: 97.8%); assay type: functional; conditions: read-out: Activity
[10] = Cmax in CD-1 mouse at 10 mg/kg, po by LC-MS/MS analysis; assay type: ADME, organism-based; parameters: route oral, dose 10 mg/kg; conditions: in vivo
Procedure, shortened: (§3)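 Compound formulated in 5% DMSO + 5% Tween-80 in 90% saline and given to male ICR (CD-1) mice (n = 9) at 10 mg/kg po, 1 mg/kg ip or 1 mg/kg iv. Blood was drawn via the jugular vein at set time points and held on ice. Plasma was separated by centrifugation and stored at −80 °C before PK parameters were derived.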

[11] = MRT (0 to t) in CD-1 mouse at 1 mg/kg, ip by LC-MS/MS analysis; assay type: ADME, organism-based; conditions: in vivo; procedure, shortened: as §2
[12] = Clearance in CD-1 mouse at 1 mg/kg, iv by LC-MS/MS analysis; assay type: ADME, organism-based; conditions: in vivo; procedure, shortened: as §3
[13] = Toxicity in NCG mouse xenografted with human TMD8 cells assessed as diarrhea at 30 mg/kg/day, ip measured for 13 days; conditions: in vivo, 312 h
[14] = Antiproliferative activity against human HBL1 cells assessed as inhibition of cell growth incubated for 72 hrs by Celltiter-Glo luminescent assay; assay type: functional
Procedure, shortened: (§4)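 Exponentially growing cells were seeded at 1 × 10⁴ per 100 μL. HBL-1 and TMD8 were kept in RPMI with 10% FBS, 2 mM glutamine and 10 mM HEPES; OCI-LY1 in Iscove's medium with 20% FBS; all at 37 °C and 5% CO2. Cells were exposed to DMSO or 2-fold serial dilutions from 100 μM for 72 h, in triplicate on one plate. CellTiter-Glo luminescence was read after 1 h. Growth inhibition was calculated against control, accounting for initial cell number, and GI50 was fitted.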

TMD8 [15] = assay: Induction of apoptosis in human TMD8 cells assessed as increase in cleaved PARP level measured after 12 hrs by Western blot analysis; assay type: functional, cell-based; procedure, shortened: as §1
OCI-Ly1 [16] = assay: Induction of apoptosis in human OCI-Ly1 cells assessed as late apoptotic cells at 5 uM measured after 24 hrs by Annexin V-FITC/ Propidium iodide staining based flow cytometry (reference value: 0.548%); assay type: functional
HBL1 = assay: Induction of apoptosis in human HBL1 cells assessed as increase in cleaved caspase 3 level measured after 12 hrs by Western blot analysis; assay type: functional, cell-based; procedure, shortened: as §1
[17] = Half life in CD-1 mouse at 10 mg/kg, po by LC-MS/MS analysis; assay type: ADME, organism-based; conditions: in vivo; procedure, shortened: as §3
TMD8 [18] = assay: Induction of apoptosis in human TMD8 cells assessed as early apoptotic cells at 2 uM measured after 24 hrs by Annexin V-FITC/ Propidium iodide staining based flow cytometry (reference value: 6.97%); assay type: functional
TMD8 [19] = assay: Antiproliferative activity against human TMD8 cells assessed as inhibition of cell growth incubated for 72 hrs by Celltiter-Glo luminescent assay; assay type: functional; procedure, shortened: as §4
OCI-Ly1 [20] = assay: Induction of apoptosis in human OCI-Ly1 cells assessed as increase in cleaved caspase 3 level at 2 to 5 uM measured after 12 hrs by Western blot analysis; assay type: functional, cell-based; conditions: dose 2-5 µM; procedure, shortened: as §1

COc1ccc(OC)c(NC(=O)c2sc(=S)n(-c3ccc(C(F)(F)F)cc3)c2NC(=O)CCl)c1
viability at 2 µM (TMD8 [1]): 89.4% | IC50 [2]: 5300 nM | Activity (TMD8 [3]): Dose-Dependent Effect | viability at 5 µM (TMD8 [4]): 14.8% | viability at 10 µM (TMD8 [5]): 3.65% | Activity (TMD8 [6]): 0.625% | Activity [7]: 5.5% | MRT last [8]: 5.62 h | viability at 2 µM (OCI-Ly1 [9]): 97.4% | Cmax [10]: 1530 ng/mL | MRT last [11]: 5.95 h | clearance [12]: 14.1 mL/min/kg | Activity [13]: Non-Toxic | GI50 [14]: 1000 nM | Activity (TMD8 [15]): Dose-Dependent Effect | Activity (OCI-Ly1 [16]): 0.774% | Activity (HBL1): Dose-Dependent Effect | half-life [17]: 2.83 h | Activity (TMD8 [18]): 8% | GI50 (TMD8 [19]): 400 nM | Activity (OCI-Ly1 [20]): inactive
